ChEMBL document CHEMBL3875209, “Synthesis and biological evaluation of cis-restricted triazole/tetrazole mimics of combretastatin-benzothiazole hybrids as tubulin polymerization inhibitors and apoptosis inducers” (Bioorg Med Chem, 2017)
The source made the active and inactive calls. The calls are words filed in the database; no cut-off is given here.

Key:
Homo sapiens = organism: Homo sapiens; experiment: Inhibition of colchicine binding to tubulin (unknown origin) at 5 to 20 uM after 60 mins by fluorescence assay
Method in brief: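 Tubulin (3 µM) incubated with compound at 5–20 µM, with and without colchicine (3 µM), in 30 mM Tris for 60 min at 37 °C. Fluorescence read at ex 350/em 435 nm. Tris blank and the colchicine-free signal were subtracted, and values normalized to DMSO. CA-4 and vinblastine served as controls.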

[1] = Antiproliferative activity against human HepG2 cells after 48 hrs by MTT assay; type: functional, cell-based; conditions: HepG2, 48 h
Method in brief: (§1)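 MTT assay. Cells seeded in DMEM with 10% FBS and left 24 h at 37 °C in CO2 before compound treatment for 48 h. MTT (5 mg/mL stock) added for 4 h, formazan dissolved in DMSO, absorbance read at 570 nm. IC50 taken as the mean of three independent experiments.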

[2] = Inhibition of porcine brain tubulin polymerization in presence of GTP by fluorescence assay; set-up: species or system Sus scrofa
Method in brief: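 Tubulin polymerization IC50: compounds preincubated with tubulin at 0.5, 1, 2, 3 and 5 µM. Reactions in PEM buffer with […], polymerization followed by reporter fluorescence at ex 360/em 420 nm, with CA-4 as reference.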

A549 [3] = experiment: Induction of apoptosis in human A549 cells assessed as nuclei condensation at 50 nM after 48 hrs by Hoechst 33258 staining based fluorescence microscopic analysis; type: functional, cell-based
Method in brief: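 A549 cells (5 × 10⁴/well) allowed to adhere 48 h, then treated at 50 nM for 48 h at 37 °C. Fixed in 4% paraformaldehyde at 4 °C for 10 min and stained with Hoechst 33258 (5 µg/mL) for 30 min at room temperature. Nuclear condensation scored by fluorescence microscopy (ex 350/em 460 nm, 10X).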

A549 [4] = experiment: Induction of mitochondrial membrane potential loss in human A549 cells at 100 nM after 48 hrs by JC-1 staining based flow cytometry (reference value: 3.8%); type: functional
A549 [5] = experiment: Induction of apoptosis in human A549 cells assessed as necrotic cells at 100 nM after 48 hrs by Annexin-V FITC/propidium iodide staining based flow cytometry (reference value: 0.1%); type: functional
A549 [6] = experiment: Induction of apoptosis in human A549 cells assessed as late apoptotic cells at 100 nM after 48 hrs by Annexin-V FITC/propidium iodide staining based flow cytometry (reference value: 0.6%); type: functional
A549 [7] = experiment: Induction of ROS generation in human A549 cells at 100 nM after 48 hrs by DCFDA staining based flow cytometry (reference value: 4.4%); type: functional
[8] = Cell cycle arrest in human A549 cells assessed as accumulation at G0/G1 phase at 100 nM after 48 hrs by propidium iodide staining based flow cytometry (reference value: 78.5%); type: functional
Method in brief: (§2)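 A549 cells exposed for 48 h at 50 or 100 nM. Cells harvested, washed in PBS, fixed in ice-cold 70% ethanol and stained with propidium iodide. Phase distribution (G0/G1, S, G2/M) measured by flow cytometry against untreated cells.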

A549 [9] = experiment: Inhibition of alpha-tubulin polymerization in human A549 cells assessed as increase in soluble tubulin fraction at 1 uM after 48 hrs by Western blot method; type: cell-based
Method in brief: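 A549 cells (1 × 10⁵/well) treated at 1 µM for 48 h alongside DMSO, CA-4 and paclitaxel controls. Soluble fraction released with warm Pipes-KOH pH 6.8/Triton lysis buffer (3 min, 30 °C); insoluble fraction taken in Laemmli buffer. Both fractions blotted on SDS-10% PAGE with anti-α-tubulin and ECL detection.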

[10] = Antiproliferative activity against human MCF7 cells after 48 hrs by MTT assay; type: functional, cell-based; conditions: MCF7, 48 h; method in brief: as §1
[11] = Antiproliferative activity against human DU145 cells after 48 hrs by MTT assay; type: functional, cell-based; conditions: DU-145, 48 h; method in brief: as §1
[12] = Cell cycle arrest in human A549 cells assessed as accumulation at S phase at 50 nM after 48 hrs by propidium iodide staining based flow cytometry (reference value: 9.4%); type: functional; method in brief: as §2
[13] = Antiproliferative activity against human A549 cells after 48 hrs by MTT assay; type: functional, cell-based; conditions: A549, 48 h; method in brief: as §1
A549 [14] = experiment: Induction of apoptosis in human A549 cells assessed as early apoptotic cells at 100 nM after 48 hrs by Annexin-V FITC/propidium iodide staining based flow cytometry (reference value: 5.2%); type: functional
A549 [15] = experiment: Induction of apoptosis in human A549 cells assessed as live cells at 100 nM after 48 hrs by Annexin-V FITC/propidium iodide staining based flow cytometry (reference value: 94.2%); type: functional
[16] = Cell cycle arrest in human A549 cells assessed as accumulation at S phase at 100 nM after 48 hrs by propidium iodide staining based flow cytometry (reference value: 9.4%); type: functional; method in brief: as §2
[17] = Antiproliferative activity against human HeLa cells after 48 hrs by MTT assay; type: functional, cell-based; method in brief: as §1
A549 [18] = experiment: Inhibition of alpha-tubulin polymerization in human A549 cells assessed as disruption of microtubule organization at 50 nM after 48 hrs by FITC/DAPI staining based immunofluorescence microscopic assay; type: cell-based
Method in brief: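 A549 cells on coverslips treated at 50 nM for 48 h. Fixed in 3.5% formaldehyde/PBS, permeabilized with Triton X-100/Tween-20, blocked in 2% BSA. Anti-tubulin primary (1:200, 4 h) and FITC anti-mouse secondary (1:500, 1 h), DAPI mounting, confocal imaging.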

Sus scrofa = organism: Sus scrofa; experiment: Inhibition of porcine brain tubulin polymerization at 3 uM in presence of GTP by fluorescence assay relative to control
Method in brief: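 Fluorescence-reporter tubulin polymerization kit: PEM buffer with […], compound at 3 µM final, CA-4 as positive control. Fluorescence followed at ex 360/em 420 nm for 1 h at 37 °C. Mean ± SD of two experiments run in triplicate.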

A549 [19] = experiment: Induction of mitochondrial membrane potential loss in human A549 cells assessed as intact mitochondrial membrane at 100 nM after 48 hrs by JC-1 staining based flow cytometry (reference value: 95.9%); type: functional
[20] = Cell cycle arrest in human A549 cells assessed as accumulation at G2/M phase at 50 nM after 48 hrs by propidium iodide staining based flow cytometry (reference value: 12.1%); type: functional; method in brief: as §2
A549 [21] = experiment: Induction of ROS generation in human A549 cells at 50 nM after 48 hrs by DCFDA staining based flow cytometry (reference value: 4.4%); type: functional
A549 [22] = experiment: Induction of apoptosis in human A549 cells assessed as necrotic cells at 50 nM after 48 hrs by Annexin-V FITC/propidium iodide staining based flow cytometry (reference value: 0.1%); type: functional
[23] = Cell cycle arrest in human A549 cells assessed as accumulation at G0/G1 phase at 50 nM after 48 hrs by propidium iodide staining based flow cytometry (reference value: 78.5%); type: functional; method in brief: as §2
A549 [24] = experiment: Induction of mitochondrial membrane potential loss in human A549 cells at 50 nM after 48 hrs by JC-1 staining based flow cytometry (reference value: 3.8%); type: functional
A549 [25] = experiment: Induction of apoptosis in human A549 cells assessed as late apoptotic cells at 50 nM after 48 hrs by Annexin-V FITC/propidium iodide staining based flow cytometry (reference value: 0.6%); type: functional
A549 [26] = experiment: Induction of apoptosis in human A549 cells after 48 hrs by Annexin-V FITC/propidium iodide staining based flow cytometry; type: functional, cell-based
A549 [27] = experiment: Induction of apoptosis in human A549 cells assessed as increase in caspase-3 expression at 50 nM after 48 hrs by Western blot method; type: functional, cell-based
Method in brief: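 Caspase-3 western blot of A549 lysates after 48 h at 50 nM. Proteins extracted in RIPA buffer, 50 µg per lane on 10% SDS-PAGE, transferred to PVDF and blocked with BSA. Primary antibody incubated 24 h, HRP secondary 1 h, chemiluminescent detection, with β-actin as loading control.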

A549 [28] = experiment: Induction of apoptosis in human A549 cells assessed as live cells at 50 nM after 48 hrs by Annexin-V FITC/propidium iodide staining based flow cytometry (reference value: 94.2%); type: functional
A549 [29] = experiment: Induction of apoptosis in human A549 cells assessed as early apoptotic cells at 50 nM after 48 hrs by Annexin-V FITC/propidium iodide staining based flow cytometry (reference value: 5.2%); type: functional
A549 [30] = experiment: Induction of mitochondrial membrane potential loss in human A549 cells assessed as intact mitochondrial membrane at 50 nM after 48 hrs by JC-1 staining based flow cytometry (reference value: 95.9%); type: functional
[31] = Depolarization of mitochondrial membrane potential in human A549 cells after 48 hrs by JC-1 staining based flow cytometry; type: functional, cell-based
[32] = Cell cycle arrest in human A549 cells assessed as accumulation at G2/M phase at 100 nM after 48 hrs by propidium iodide staining based flow cytometry; type: functional; method in brief: as §2
[33] = Cell cycle arrest in human A549 cells assessed as accumulation at G2/M phase after 48 hrs by propidium iodide staining based flow cytometry; type: functional; method in brief: as §2

Row | SMILES | inhibition (Homo sapiens) | IC50 [1] | IC50 [2] | Activity (A549 [3]) | Activity (A549 [4]) | Activity (A549 [5]) | Activity (A549 [6]) | Activity (A549 [7]) | Activity [8] | inhibition (A549 [9]) | IC50 [10] | IC50 [11] | Activity [12] | IC50 [13] | Activity (A549 [14]) | Activity (A549 [15]) | Activity [16] | IC50 [17] | inhibition (A549 [18]) | inhibition (Sus scrofa) | further results
1 | COc1ccc(/C=C\c2cc(OC)c(OC)c(OC)c2)cc1O [COMBRETASTATIN A4] | Active | 9 nM | 1600 nM | Active | 21.8% | 1.7% | 13.3% | 18% | 26.1% | Active | 43 nM | 69 nM | 12.6% | 58 nM | 24.2% | 60.8% | 15.9% | 5 nM | Active | 73.2% | Activity (A549 [19]): 74.9%; Activity [20]: 31.3%
2 | COc1cc(-c2nncn2-c2ccc(-c3nc4ccc(F)cc4s3)cc2C)cc(OC)c1OC | Active | 300 nM | 1000 nM | Active | 22.2% | 0.7% | 8.2% | 20.9% | 19.8% | Active | 1410 nM | 280 nM | 14.7% | 48 nM | 27.2% | 63.9% | 15.4% | 150 nM | Active | 74.4% | Activity (A549 [21]): 10.4%; Activity (A549 [22]): 0.8%; Activity [23]: 60.6%; Activity (A549 [24]): 12.8%; Activity (A549 [25]): 5.8%; Activity (A549 [26]): Dose-dependent effect; Activity (A549 [27]): Active; Activity (A549 [28]): 78.3%; Activity (A549 [29]): 15.1%; Activity (A549 [30]): 85.2%; Activity (A549 [19]): 74.4%; Activity [20]: 25.1%; Activity [31]: Dose-dependent effect; Activity [32]: 65.5%; Activity [33]: Dose-dependent effect
3 | COc1ccc2nc(-c3ccc(-n4cnnc4-c4cc(OC)c(OC)c(OC)c4)c(C)c3)sc2c1 | Active | 670 nM | 1670 nM | Active | 16.9% | 1.1% | 9.2% | 12.3% | 21.5% | Active | 1130 nM | 480 nM | 10.6% | 54 nM | 23.7% | 66% | 17.6% | 160 nM | Active | 72.9% | Activity (A549 [21]): 6.8%; Activity (A549 [22]): 1.1%; Activity [23]: 63.7%; Activity (A549 [24]): 11%; Activity (A549 [25]): 8.1%; Activity (A549 [26]): Dose-dependent effect; Activity (A549 [27]): Active; Activity (A549 [28]): 77.3%; Activity (A549 [29]): 13.5%; Activity (A549 [30]): 87.2%; Activity (A549 [19]): 80.5%; Activity [20]: 25.9%; Activity [31]: Dose-dependent effect; Activity [32]: 59.5%; Activity [33]: Dose-dependent effect
